Data set [1] deals with T1, C-C chemokine receptor type 2 (Homo sapiens, UniProt P41597). Kind of data set: Displacement of [125I]hMCP1 from human CCR2 receptor expressed in CHO cells. Format: cell-based. The essentials:
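CHO cells expressing human CCR2b (5 × 10⁴) incubated 60 min at room temperature with ¹²⁵I-hMCP-1 (20–50 pM) plus varied competitor concentrations in 50 mM Hepes, 5 mM MgCl₂, 1 mM CaCl₂, pH 7.4. Stopped by filtration on polyethyleneimine-presoaked GF/B filters, washed with 25 mM Hepes pH 7.5/500 mM NaCl. IC50 is the average of triplicate measurements.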
For orientation: Displacement assays read how much labelled ligand stays bound in the presence of the test substance.
Target sequence in this assay (P41597 whole entry): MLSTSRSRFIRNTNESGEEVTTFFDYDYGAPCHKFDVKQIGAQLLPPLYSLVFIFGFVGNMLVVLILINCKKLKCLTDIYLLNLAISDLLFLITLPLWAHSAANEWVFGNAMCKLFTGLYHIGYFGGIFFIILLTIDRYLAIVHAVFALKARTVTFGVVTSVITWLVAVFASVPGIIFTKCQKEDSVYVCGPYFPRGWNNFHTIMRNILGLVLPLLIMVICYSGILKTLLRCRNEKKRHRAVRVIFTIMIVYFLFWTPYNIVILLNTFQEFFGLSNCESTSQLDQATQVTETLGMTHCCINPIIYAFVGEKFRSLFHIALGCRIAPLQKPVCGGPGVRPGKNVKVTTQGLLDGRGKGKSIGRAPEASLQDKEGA

A short description of data set [2]: AUC in Sprague-Dawley rat at 3 mg/kg, po. Further details: dose 3 mg/kg, route oral. Format: ADME, organism-based. As to conditions: plasma.
Data set [3] is described as follows: Tmax in Sprague-Dawley rat at 3 mg/kg, po. Format: ADME, organism-based. Further details: dose 3 mg/kg, route oral. The note with it: in vivo.
Data set [4] in a line: Cmax in Sprague-Dawley rat at 3 mg/kg, po. Format: ADME, organism-based. Further details: dose 3 mg/kg, route oral. As to conditions: in vivo.
The nature of data set [5]: Oral bioavailability in Sprague-Dawley rat at 3 mg/kg. Type of data set: ADME, organism-based. As to conditions: in vivo.
Data set [6] is described as follows: AUC in Beagle dog at 2 mg/kg, po. Type of data set: ADME, organism-based, Canis lupus familiaris. Further details: dose 2 mg/kg, route oral. The note with it: plasma.
Data set [7] is described as follows: Tmax in Beagle dog at 2 mg/kg, po. Format: ADME, organism-based, Canis lupus familiaris. Further details: dose 2 mg/kg, route oral. The note with it: in vivo.
Data set [8] can be described thus: Cmax in Beagle dog at 2 mg/kg, po. Type of data set: ADME, organism-based, Canis lupus familiaris. Further details: dose 2 mg/kg, route oral. The note with it: in vivo.
Data set [9] can be described thus: Oral bioavailability in Beagle dog at 2 mg/kg. Format: ADME, organism-based, Canis lupus familiaris. The note with it: in vivo.
Data set [10] can be described thus: AUC in rhesus monkey at 2 mg/kg, po. Type of data set: ADME, organism-based, Macaca mulatta. Further details: dose 2 mg/kg, route oral. The note with it: plasma.
Data set [11] is described as follows: Tmax in rhesus monkey at 2 mg/kg, po. Further details: dose 2 mg/kg, route oral. As to conditions: in vivo. Format: ADME, organism-based, Macaca mulatta.
Data set [12] in a line: Cmax in rhesus monkey at 2 mg/kg, po. The note with it: in vivo. Further details: dose 2 mg/kg, route oral. Format: ADME, organism-based, Macaca mulatta.
Data set [13] is described as follows: Oral bioavailability in rhesus monkey at 2 mg/kg. Format: ADME, organism-based, Macaca mulatta. The note with it: in vivo.
For data set [14], the target named is T1, C-C chemokine receptor type 2. Description: Displacement of [125I]hMCP1 from human CCR2 receptor expressed in CHO cells at 1 uM. Type of data set: cell-based.
Target sequence in this assay (P41597 whole entry, looked up): as the sequence (P41597 whole entry) above

Structures are written as SMILES.

Broadly, the IC50 is the point on the concentration scale where inhibition reaches its midpoint. Turning to `CC1COCCC1N[C@@H]1CC[C@@](C(=O)NCc2cc(C(F)(F)F)cc(C(F)(F)F)c2)(C(C)C)C1` (stereo in doubt; 59), the IC50 in [1] came to 0.0012 µM. `CC(C)[C@]1(C(=O)NCc2cc(C(F)(F)F)cc(C(F)(F)F)c2)CC[C@@H](NC2CCOCC2(O)C(F)(F)F)C1` (some centres undefined) registered a half-maximal inhibitory concentration (IC50) in [1] of 0.765 µM. Turning to `CC(C)[C@]1(C(=O)NCc2cc(C(F)(F)F)cc(C(F)(F)F)c2)CC[C@@H](NC2CCS(=O)(=O)CC2)C1`, the IC50 in [1] came out at 0.631 µM.

As to `Cc1ccc(-c2ccc3c(c2)C=C(C(=O)Nc2ccc(C[N+](C)(C)C4CCOCC4)cc2)CCC3)cc1`, in data set [1], the IC50 was found to be 0.028 µM. On to `CC(C)[C@]1(C(=O)NCc2cc(C(F)(F)F)cc(C(F)(F)F)c2)CC[C@@H](NC2CCSC2)C1` (some centres undefined), for which, in data set [1], the IC50 amounted to 0.036 µM. On the same count and under the same terms, for `CC1COCCC1N[C@@H]1CC[C@@](C(=O)NCc2cc(C(F)(F)F)cc(C(F)(F)F)c2)(C(C)C)C1` (stereo in doubt; 45) the value was 0.0015 µM. For the compound `CC(C)[C@]1(C(=O)NCc2cc(C(F)(F)F)cc(C(F)(F)F)c2)CC[C@@H](NC2CCCOC2)C1` (some centres undefined), in [1], the IC50 was determined as 0.056 µM.

`CCC1COCCC1N[C@@H]1CC[C@@](C(=O)NCc2cc(C(F)(F)F)cc(C(F)(F)F)c2)(C(C)C)C1` (stereo in doubt; 46) registered an IC50 in [1] of 0.003 µM. A word on the AUC: it is the area under the concentration-time curve, a measure of exposure. As usually defined, the Tmax is the time at which the peak concentration occurs. As a reminder, the Cmax is the maximum level reached in the sampled fluid or tissue. In general, bioavailability refers to dose-corrected exposure relative to a reference, in per cent. For the compound `CC(C)[C@]1(C(=O)NCc2cc(C(F)(F)F)cc(C(F)(F)F)c2)CC[C@@H](N[C@H]2CCOC[C@H]2C)C1`, the AUC was found to be 0.76 µM·h in data set [2], 0.62 µM·h in [6] and 0.01 µM·h in [10]. Further, the Tmax worked out at 15 min in data set [3], 45 min in [7] and 60 min in [11]. In addition, the figures for the Cmax in data set [4], in [8] and in data set [12] were 735 nM, 422 nM and 4 nM, respectively. The figures for the bioavailability in [5], in data set [9] and in data set [13] were 42%, 28% and 2%, respectively. Compound `CC(C)[C@]1(C(=O)NCc2cc(C(F)(F)F)cc(C(F)(F)F)c2)CC[C@@H](NC2CCCOCC2)C1` (some centres undefined) returned an IC50 in data set [1] of 0.03 µM.

In turn, `CC(C)[C@]1(C(=O)NCc2cc(C(F)(F)F)cc(C(F)(F)F)c2)CC[C@@H](NCC2CCOCC2)C1` showed an IC50 in data set [1] of 0.362 µM. The same measure, in the same setting: as for `CC(C)[C@]1(C(=O)NCc2cc(C(F)(F)F)cc(C(F)(F)F)c2)CC[C@@H](NC2CCOCC2)C1`, the figure is 0.0046 µM. Same read-out and setting: for `CC(C)[C@]1(C(=O)NCc2cc(C(F)(F)F)cc(C(F)(F)F)c2)CC[C@@H](NC2CCOCC2F)C1` (stereo in doubt; 50) the value was 0.006 µM. For the compound `CCCC1COCCC1N[C@@H]1CC[C@@](C(=O)NCc2cc(C(F)(F)F)cc(C(F)(F)F)c2)(C(C)C)C1` (some centres undefined), the 50% inhibitory concentration (IC50) in data set [1] stood at 0.0078 µM. The same measure, in the same setting: as for `CC(C)[C@]1(C(=O)NCc2cc(C(F)(F)F)cc(C(F)(F)F)c2)CC[C@@H](NC2CCCC2)C1`, the figure is 0.156 µM. The same measure, in the same setting: for `CC1COCC(C)C1N[C@@H]1CC[C@@](C(=O)NCc2cc(C(F)(F)F)cc(C(F)(F)F)c2)(C(C)C)C1` (some centres undefined) the value was 0.007 µM. The same measure, in the same setting: for `CCC1COCCC1N[C@@H]1CC[C@@](C(=O)NCc2cc(C(F)(F)F)cc(C(F)(F)F)c2)(C(C)C)C1` (stereo in doubt; 62) the value was 0.003 µM; for `CC1CC(N[C@@H]2CC[C@@](C(=O)NCc3cc(C(F)(F)F)cc(C(F)(F)F)c3)(C(C)C)C2)CCO1` (some centres undefined), 0.028 µM.

`CC(C)[C@]1(C(=O)NCc2cc(C(F)(F)F)cc(C(F)(F)F)c2)CC[C@@H](NC2CCCCCC2)C1` registered an IC50 in [1] of 0.175 µM. Compound `CC(C)[C@]1(C(=O)NCc2cc(C(F)(F)F)cc(C(F)(F)F)c2)CC[C@@H](NC2CCOCC2C(F)(F)F)C1` (some centres undefined) showed a concentration for half-maximal inhibition (IC50) in data set [1] of 0.0055 µM. Still for that read-out and setting: as for `CC(C)[C@]1(C(=O)NCc2cc(C(F)(F)F)cc(C(F)(F)F)c2)CC[C@@H](NC2CCOCC2C2CC2)C1` (some centres undefined), the figure is 0.123 µM; as for `CC(C)[C@]1(C(=O)NCc2cc(C(F)(F)F)cc(C(F)(F)F)c2)CC[C@@H](NC2CCC2)C1`, 0.193 µM. Still for that read-out and setting: for `CCC1COCCC1N[C@@H]1CC[C@@](C(=O)NCc2cc(C(F)(F)F)cc(C(F)(F)F)c2)(C(C)C)C1` (stereo in doubt; 61) the value was 0.0056 µM; for `CC(C)[C@]1(C(=O)NCc2cc(C(F)(F)F)cc(C(F)(F)F)c2)CC[C@@H](NC2CCc3ccccc3C2)C1` (some centres undefined), 0.239 µM. `CC(C)[C@]1(C(=O)NCc2cc(C(F)(F)F)cc(C(F)(F)F)c2)CC[C@@H](NC2CCOCC2F)C1` (stereo in doubt; 63) registered an IC50 in data set [1] of 0.259 µM. The same measure, in the same setting: as for `CC(C)[C@]1(C(=O)NCc2cc(C(F)(F)F)cc(C(F)(F)F)c2)CC[C@@H](NC2CCOCC2(C)C)C1` (some centres undefined), the figure is 0.23 µM; as for `CC(C)[C@]1(C(=O)NCc2cc(C(F)(F)F)cc(C(F)(F)F)c2)CC[C@@H](NC2CCOc3ccccc32)C1` (some centres undefined), 0.419 µM. On the same count and under the same terms, for `CC(C)[C@]1(C(=O)NCc2cc(C(F)(F)F)cc(C(F)(F)F)c2)CC[C@@H](NC2Cc3ccccc3C2)C1` the value was 0.187 µM; for `CC(C)[C@]1(C(=O)NCc2cc(C(F)(F)F)cc(C(F)(F)F)c2)CC[C@@H](NC2CCOCC2F)C1` (stereo in doubt; 64), 0.0143 µM. On the same count and under the same terms, for `CC(C)[C@]1(C(=O)NCc2cc(C(F)(F)F)cc(C(F)(F)F)c2)CC[C@@H](NC2CCc3ccccc32)C1` (some centres undefined) the value was 0.077 µM. Consider `CC1COCCC1N[C@@H]1CC[C@@](C(=O)NCc2cc(C(F)(F)F)cc(C(F)(F)F)c2)(C(C)C)C1` (stereo in doubt; 58), for which the IC50 in data set [1] stood at 0.004 µM. With `CCC1COCCC1N[C@@H]1CC[C@@](C(=O)NCc2cc(C(F)(F)F)cc(C(F)(F)F)c2)(C(C)C)C1` (stereo in doubt; 60), the IC50 in data set [1] stood at 0.141 µM. On the same count and under the same terms, for `CC(C)[C@]1(C(=O)NCc2cc(C(F)(F)F)cc(C(F)(F)F)c2)CC[C@@H](NC2CCOC2)C1` (some centres undefined) the value was 0.085 µM. Same read-out and setting: as for `CC1COCCC1N[C@@H]1CC[C@@](C(=O)NCc2cc(C(F)(F)F)cc(C(F)(F)F)c2)(C(C)C)C1` (stereo in doubt; 57), the figure is 0.042 µM; as for `CC(C)[C@]1(C(=O)NCc2cc(C(F)(F)F)cc(C(F)(F)F)c2)CC[C@@H](NC2CCSCC2)C1`, 0.022 µM. Turning to `CC(C)[C@]1(C(=O)NCc2cc(C(F)(F)F)cc(C(F)(F)F)c2)CC[C@@H](NC2CCNCC2)C1`, in data set [14], the Activity came out at 21%. `CC(C)[C@]1(C(=O)NCc2cc(C(F)(F)F)cc(C(F)(F)F)c2)CC[C@@H](NC2CCOCC2O)C1` (some centres undefined): the IC50 in [1] turned out to be 0.051 µM. The same measure, in the same setting: as for `CC(C)[C@]1(C(=O)NCc2cc(C(F)(F)F)cc(C(F)(F)F)c2)CC[C@@H](NC2CCCCC2)C1`, the figure is 0.064 µM.

For the origin of these results see ChEMBL document CHEMBL1153317, “Design, synthesis, and structure-activity relationship of novel CCR2 antagonists” (Bioorg Med Chem Lett, 2009).
